This note sets out measurements from ChEMBL document CHEMBL3779832, “Discovery of novel pyrrole-based scaffold as potent and orally bioavailable free fatty acid receptor 1 agonists for the treatment of type 2 diabetes” (Bioorg Med Chem, 2016).

Data set [1] relates to Mus musculus. Kind of data set: Toxicity in ICR mouse assessed as hypoglycemic effect at 15 mg/kg, po measured up to 180 mins. Type of data set: organism-based. The note with it: in vivo, 3 h. The method, boiled down: (§1)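 Normal male ICR mice, 10 weeks, fasted overnight (12 h), n = 6 per group. Single oral dose in 0.5% CMC vehicle, no glucose load. Tail-tip blood glucose by test strips at 0, 30, 60, 90, 120 and 180 min after dosing. Mean ± SEM for six animals, Student's t-test.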

Data set [2] addresses T1, Free fatty acid receptor 1 (Homo sapiens, UniProt O14842). The data set is described as follows: Agonist activity at human FFA1 expressed in CHO cells assessed as intracellular Ca2+ level at 100 nM measured for 90 secs by Fluo-4 AM-based FLIPR assay. Type of data set: functional, cell-based. The essentials:
(§2)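 CHO cells stably expressing human FFA1 (NM_005303), 15K cells/well, cultured overnight at 37 °C in 5% CO2. Cells were washed with HBSS, then loaded for 60 min at 37 °C with Fluo 4-AM 2.5 μg/mL, fatty acid-free BSA 0.1% and probenecid 2.5 mmol/L. Single screening concentration added and Ca2+ flux read on FLIPR Tetra for 90 s. Activity = (A−B)/(C−B)×100 against vehicle (B) and 10 μM γ-linolenic acid (C). Mean of three independent experiments.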

The target of data set [3] is T1, Free fatty acid receptor 1. The data set is described as follows: Agonist activity at human FFA1 expressed in CHO cells assessed as intracellular Ca2+ level at 300 nM measured for 90 secs by Fluo-4 AM-based FLIPR assay. The format is functional, cell-based. The method, boiled down:
as §2

Data set [4] concerns the target T1, Free fatty acid receptor 1. The data set is described as follows: Agonist activity at human FFA1 expressed in CHO cells assessed as intracellular Ca2+ level measured for 90 secs by Fluo-4 AM-based FLIPR assay. The format is functional, cell-based. The essentials:
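Calcium flux in CHO cells stably expressing human FFA1, plated at 15K cells/well overnight, loaded 60 min at 37 °C with Fluo 4-AM (2.5 μg/mL), 0.1% fatty acid-free BSA and 2.5 mmol/L probenecid. Various concentrations added and read by FLIPR for 90 s. Response normalised to vehicle and 10 μM γ-linolenic acid. EC50 from concentration–response fit, mean of three independent determinations.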

Data set [5] concerns Mus musculus. Kind of data set: Antihyperglycemic activity in STZ-induced type 2 diabetic C57BL/6 mouse model at 20 mg/kg, po administered as single dose 30 mins prior to glucose challenge measured up to 120 mins by OGTT. Type of data set: functional, organism-based. The essentials:
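Male C57BL/6 mice fed 45%-fat diet for 4 weeks, given STZ 80 mg/kg i.p., then kept on high-fat diet another 4 weeks; fasting glucose ≥11.1 mmol/L counted as diabetic. After a 12 h fast, n = 6/group, oral dose in 0.5% CMC, then 2 g/kg glucose (20% solution) orally 30 min later. Tail blood at −30, 0, 15, 30, 45, 60, 120 min, read with glucose strips.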

Data set [6] relates to Mus musculus. Kind of data set: Decrease in plasma glucose level in ICR mouse at 20 mg/kg, po administered as single dose 30 mins prior to glucose challenge measured up to 120 mins by OGTT. Type of data set: functional, organism-based. The essentials: (§3)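 Male ICR mice, 10 weeks old, fasted 12 h and randomized (n = 6/group). Single oral dose in 0.5% CMC (10 mL/kg), followed 30 min later by oral glucose 3 g/kg as a 30% solution. Tail-vein blood at −30, 0, 15, 30, 45, 60 and 120 min, glucose read with test strips. Mean ± SEM, two-tailed Student's t-test against vehicle.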

Data set [7] relates to Mus musculus. Kind of data set: Toxicity in ICR mouse assessed as hypoglycemic effect at 80 mg/kg, po measured up to 180 mins. The format is organism-based. The note with it: in vivo, 3 h. The method, boiled down: as §1
Data set [8] concerns Mus musculus. Kind of data set: Decrease in plasma glucose level in po dosed ICR mouse administered as single dose 30 mins prior to glucose challenge measured up to 120 mins by OGTT. Type of data set: functional, organism-based. The essentials: as §3

Active and inactive are the calls of the source. The rule behind the calls is not given here.

T1 sequence (O14842 whole entry): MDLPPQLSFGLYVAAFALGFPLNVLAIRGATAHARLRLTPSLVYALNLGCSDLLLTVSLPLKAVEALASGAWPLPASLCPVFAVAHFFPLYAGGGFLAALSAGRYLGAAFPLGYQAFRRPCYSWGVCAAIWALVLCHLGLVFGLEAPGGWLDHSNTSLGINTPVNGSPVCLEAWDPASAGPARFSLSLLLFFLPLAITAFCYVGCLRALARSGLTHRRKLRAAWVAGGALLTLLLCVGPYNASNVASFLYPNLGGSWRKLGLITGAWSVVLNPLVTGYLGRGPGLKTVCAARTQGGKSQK

Consider `COc1ccc(Cl)cc1C(=O)NCCc1ccc(S(=O)(=O)NC(=O)NC2CCCCC2)cc1` [GLYBURIDE], for which the Activity entry in the data set on Mus musculus [1] was “Toxic”.
With `O=C(O)CC1COc2cc(OCc3cccc(-n4cccc4)c3)ccc21` (stereo unspecified), the Activity in data set [2] came to 28.6%; in data set [3], 41.9%.
In the case of `O=C(O)CC1COc2cc(OCc3cccc(N4CCOCC4)c3)ccc21` (stereo unspecified), the Activity in data set [2] was 41.2%; in data set [3], 55.7%.
The like results for `O=C(O)CC1COc2cc(OCc3cccc(N4CCSCC4)c3)ccc21` (stereo unspecified) were, in that order, 38.2% and 52.2%.
For orientation: EC50 means the concentration at which the effect is half-maximal. Regarding `Cc1ccc(C)n1-c1cccc(COc2ccc3c(c2)OCC3CC(=O)O)c1` (stereo unspecified), the Activity in data set [2] stood at 59.9%; in data set [3], 71.3%. Further, in data set [4], the EC50 came to 46.9 nM.
As to `Cc1ccc(C)n1-c1cc(COc2ccc3c(c2)OCC3CC(=O)O)ccc1OCc1ccccc1` (stereo unspecified), in data set [2], the Activity worked out at 40.8%.
With `Cc1cc(OCCCS(C)(=O)=O)cc(C)c1-c1cccc(COc2ccc3c(c2)OC[C@H]3CC(=O)O)c1`, the outcome in the data set with Mus musculus [5] and in the data set on Mus musculus [6] was Active.
On to `CCOc1ccc(COc2ccc3c(c2)OCC3CC(=O)O)cc1-n1c(C)ccc1C` (stereo unspecified), for which the Activity in data set [2] came out at 54.6%. Further, the EC50 in data set [4] was determined as 61.2 nM.
Regarding `COc1ccc(COc2ccc3c(c2)OCC3CC(=O)O)cc1-n1c(C)ccc1C` (stereo unspecified), the Activity in data set [2] was 63.8%; in the data set with Mus musculus [7], “Non-toxic”; in the data set on Mus musculus [8], “Dose-dependent effect”. The outcome with Mus musculus [5] was Active. Also, in data set [4], the EC50 worked out at 34.7 nM.
Take `O=C(O)CC1COc2cc(OCc3cccc(N4CCCC4)c3)ccc21` (stereo unspecified): the figures for the Activity in data set [2] and in data set [3] were 43.7% and 56.3%, respectively.
For the molecule `Cc1cccc(C)c1-c1cccc(COc2ccc3c(c2)OCC3CC(=O)O)c1` (stereo unspecified), the Activity in data set [2] was determined as 62.6%; in data set [3], 74.4%. Moreover, in data set [4], the EC50 is 38.4 nM.
In the case of `Cc1cc(C(=O)N(C)C)c(C)n1-c1cccc(COc2ccc3c(c2)OCC3CC(=O)O)c1` (stereo unspecified), the Activity in data set [2] is 25.7%.
Same read-out and setting: next, `COCc1cc(C)n(-c2cccc(COc3ccc4c(c3)OCC4CC(=O)O)c2)c1C` (stereo unspecified): 31.7%.
For `O=C(O)CC1COc2cc(OCc3cccc(N4CCS(=O)(=O)CC4)c3)ccc21` (stereo unspecified), the values for the Activity in data set [2] and in data set [3] were 8.28% and 25.9%, respectively.
In the same order, the values of `O=C(O)CC1COc2cc(OCc3cccc(N4CCCCC4)c3)ccc21` (stereo unspecified) are 34.6% and 50.3%.
